Assay results gathered from unrelated publications.
Each line is one published result; the experiments were not run side by side. In brackets after ≈: the same amount, converted by molar mass.

Structure (SMILES)	target or system	test	system	conditions	endpoint	result
C#CCCC1(CCC(=O)NCc2cc(=O)c(O)c(CNC(=O)CCCCCC)n2C)N=N1	Pseudomonas aeruginosa	microbial growth	PAO1	–	IC50	> 100 µM
C[C@@H]1C[C@@H]([C@H](O)CC2CC(=O)NC(=O)C2)C(=O)[C@@H](C)C1	Pseudomonas aeruginosa	microbial growth, broth dilution	ATCC27 ATCC27853	–	MIC	16 µg/mL (≈ 56.9 µM)
C#CCCCCC(=O)NCc1cc(=O)c(O)c(CNC(=O)CCCCCC)n1C	Pseudomonas aeruginosa	microbial growth	PAO1	–	IC50	> 100 µM
O=[N+]([O-])c1ccc(NCCCCN=C=S)c2nonc12	T47D	cell growth or viability, MTT	–	24 h	IC50	2.8 µM
Cc1c(Cl)c(=O)oc2cc(OCCCC[Se]C#N)ccc12	MIA PaCa-2	cell growth or viability, SRB	–	–	GI50	13 µM
NCC[C@H](O)C(=O)N[C@@H]1C[C@H](N)[C@@H](O[C@H]2O[C@H](CN)[C@@H](O)[C@H](O)[C@H]2O)[C@H](O)[C@H]1O[C@H]1O[C@H](CO)[C@@H](O)[C@H](N)[C@H]1O	Mycobacteroides abscessus	microbial growth, broth dilution	–	–	MIC90	3.4 µg/mL (≈ 5.81 µM)
C[C@@H](N)[C@H](O)CCCCCCCC(=O)CCCCCCCCCCCCCC[C@@H](O[C@@H]1O[C@H](CO)[C@H](O)[C@H](O)[C@H]1O)[C@@H](C)N	Pseudomonas aeruginosa	microbial growth, resazurin	ATCC27853	50 µM	inhibition	99%
N#C[Se]CCCCOc1ccc2c(-c3ccccc3)cc(=O)oc2c1	T47D	cell growth or viability, SRB	–	–	GI50	26 µM
C#CCCCCCC(=O)NCc1c(O)c(=O)cc(C)n1C	Pseudomonas aeruginosa	microbial growth	PAO1	–	IC50	> 100 µM
Cc1cc(=O)oc2cc(OCCCC[Se]C#N)ccc12	T47D	cell growth or viability, SRB	–	–	GI50	2.2 µM
NNC(=O)c1ccncc1	Mycobacteroides abscessus	microbial growth, broth dilution	–	–	MIC90	> 500 µg/mL
O=c1c2ccccc2[se]n1-c1ccccc1	Zika virus	viral replication	–	48 h	IC50	7.4 µM
N.N.[Cl][Pt][Cl]	SU-DHL-2	cell growth or viability, ATP luminescence	–	72 h	IC50	0.56 µM
